Here are results for two compounds from ChEMBL document CHEMBL3817726, “Chemically Diverse Group I p21-Activated Kinase (PAK) Inhibitors Impart Acute Cardiovascular Toxicity with a Narrow Therapeutic Window” (J Med Chem, 2016).

Each structure is given as a SMILES string. Where only a bound is given, the exact number is not on record here.

Data set [1] concerns Mus musculus. As to the kind of experiment: fCmax associated with acute adverse effect in mouse at 50 mg/kg, ip. The class given is ADME, organism-based. Conditions: in vivo. The method in brief: (§1)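 Mouse tolerability studies at multiple doses, oral or intraperitoneal. Minimum unbound plasma concentration associated with adverse effects (total Cmax converted to unbound) compared with IC50 for inhibition of MEK1 S298 phosphorylation in cells.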

The target of data set [2] is Serine/threonine-protein kinase PAK 5 (Homo sapiens) (UniProt Q9P286). As to the kind of experiment: Inhibition of recombinant human full length His-tagged PAK5 expressed in Baculovirus at 1 uM relative to control.
Data set [3] concerns the target Serine/threonine-protein kinase 26 (Homo sapiens) (UniProt Q9P289). The data set is described as follows: Inhibition of recombinant human full length GST-tagged MST4 expressed in Baculovirus at 1 uM relative to control.
Data set [4] is described as follows: Cmax in mouse at 50 mg/kg, ip. To be noted: in vivo. Also on record: dose 50 mg/kg, route intraperitoneal. It counts as ADME, organism-based.
Data set [5] concerns the target Protein kinase C theta type (Homo sapiens) (UniProt Q04759). The data set is described as follows: Inhibition of recombinant human full length His-tagged PKCtheta expressed in Baculovirus at 1 uM relative to control.
Data set [6] addresses Ribosomal protein S6 kinase alpha-3 (Homo sapiens) (UniProt P51812). The data set is described as follows: Inhibition of recombinant human full length GST-tagged RSK3 expressed in insect cells at 1 uM relative to control.
The target of data set [7] is Adenosine receptor A2a (Homo sapiens) (UniProt P29274). The data set is described as follows: Inhibition of recombinant human adenosine A2A receptor expressed in HEK293 cells at 10 uM relative to control. The class given is cell-based.
Data set [8] deals with 5'-AMP-activated protein kinase catalytic subunit alpha-2 (Homo sapiens) (UniProt P54646). As to the kind of experiment: Inhibition of recombinant human PRKAA2 at 1 uM relative to control.
Chain of 5'-AMP-activated protein kinase catalytic subunit alpha-2 (Homo sapiens) (P54646 whole entry, looked up): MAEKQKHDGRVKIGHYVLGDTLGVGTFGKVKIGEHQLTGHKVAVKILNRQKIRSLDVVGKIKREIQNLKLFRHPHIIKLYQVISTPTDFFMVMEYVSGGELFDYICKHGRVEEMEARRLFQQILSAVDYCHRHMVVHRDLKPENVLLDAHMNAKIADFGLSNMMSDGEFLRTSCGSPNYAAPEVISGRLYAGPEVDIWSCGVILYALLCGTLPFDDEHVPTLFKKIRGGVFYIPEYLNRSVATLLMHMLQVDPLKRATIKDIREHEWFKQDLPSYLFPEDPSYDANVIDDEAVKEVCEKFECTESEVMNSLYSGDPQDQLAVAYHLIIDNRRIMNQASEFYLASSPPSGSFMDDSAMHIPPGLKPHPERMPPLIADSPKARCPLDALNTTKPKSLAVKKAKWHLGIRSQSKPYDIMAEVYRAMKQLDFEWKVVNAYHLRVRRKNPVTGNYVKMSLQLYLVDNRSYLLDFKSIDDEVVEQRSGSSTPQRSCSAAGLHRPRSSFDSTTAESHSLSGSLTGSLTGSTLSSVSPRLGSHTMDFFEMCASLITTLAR
Data set [9] concerns the target Tyrosine-protein kinase Mer (Homo sapiens) (UniProt Q12866). The data set is described as follows: Inhibition of recombinant human GST-tagged Mer expressed in Baculovirus at 1 uM relative to control.
Data set [10] concerns the target 5'-AMP-activated protein kinase catalytic subunit alpha-1 (Homo sapiens) (UniProt Q13131). As to the kind of experiment: Inhibition of recombinant human PRKAA1 at 1 uM relative to control.
In data set [11] the target is Ribosomal protein S6 kinase alpha-6 (Homo sapiens) (UniProt Q9UK32). The data set is described as follows: Inhibition of recombinant human full length GST-tagged RSK4 expressed in Baculovirus at 1 uM relative to control.
For data set [12], the target named is Phosphorylase b kinase gamma catalytic chain, skeletal muscle/heart isoform (Homo sapiens) (UniProt Q16816). The data set is described as follows: Inhibition of recombinant human full length GST-tagged PHKgamma 1 expressed in Baculovirus at 1 uM relative to control.
Chain of Phosphorylase b kinase gamma catalytic chain, skeletal muscle/heart isoform (Homo sapiens) (Q16816 whole entry, looked up, canonical isoform): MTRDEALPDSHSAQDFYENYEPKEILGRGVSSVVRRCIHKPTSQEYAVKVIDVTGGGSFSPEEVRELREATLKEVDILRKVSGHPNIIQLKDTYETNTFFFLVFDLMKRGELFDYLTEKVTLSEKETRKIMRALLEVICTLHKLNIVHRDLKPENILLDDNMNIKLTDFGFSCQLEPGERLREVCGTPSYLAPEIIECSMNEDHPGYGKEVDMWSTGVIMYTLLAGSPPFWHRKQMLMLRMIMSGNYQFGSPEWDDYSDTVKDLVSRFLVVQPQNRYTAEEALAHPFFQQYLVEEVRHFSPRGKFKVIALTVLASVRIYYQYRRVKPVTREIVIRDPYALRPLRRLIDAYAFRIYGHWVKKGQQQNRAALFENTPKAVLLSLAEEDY
The target of data set [13] is Serine/threonine-protein kinase 4 (Homo sapiens) (UniProt Q13043). The data set is described as follows: Inhibition of recombinant human full length GST-tagged MST1 expressed in Baculovirus at 1 uM relative to control.
Data set [14] addresses Tyrosine-protein kinase ABL2 (Homo sapiens) (UniProt P42684). As to the kind of experiment: Inhibition of recombinant human full length His-tagged ARG expressed in Baculovirus at 1 uM relative to control.
In data set [15] the target is CDK7/Cyclin H/MNAT1 (Homo sapiens) (UniProt P51946+P50613+P51948). As to the kind of experiment: Inhibition of recombinant human full length His-tagged CDK7/cyclin H/MNAT1 expressed in Baculovirus at 1 uM relative to control.
Data set [16] concerns the target Tyrosine-protein kinase Yes (Homo sapiens) (UniProt P07947). The data set is described as follows: Inhibition of recombinant human full length GST-tagged YES expressed in Baculovirus at 1 uM relative to control.
The target of data set [17] is Serine/threonine-protein kinase PAK 6 (Homo sapiens) (UniProt Q9NQU5). Conditions: 1 uM.
Data set [18] has as its target Serine/threonine-protein kinase 24 (Homo sapiens) (UniProt Q9Y6E0). As to the kind of experiment: Inhibition of recombinant human full length GST-tagged MST3 expressed in Baculovirus at 1 uM relative to control.
Data set [19] deals with Protein kinase C alpha type (Homo sapiens) (UniProt P17252). As to the kind of experiment: Inhibition of recombinant human full length PKCalpha expressed in Baculovirus at 1 uM relative to control.
Data set [20] has as its target Receptor-type tyrosine-protein kinase FLT3 (Homo sapiens) (UniProt P36888). The data set is described as follows: Inhibition of recombinant human full length His-tagged FLT3 expressed in Baculovirus at 1 uM relative to control.
Data set [21] can be described thus: Fraction unbound in mouse plasma at 50 mg/kg, ip. The class given is ADME, organism-based.
The target in data set [22] is Proto-oncogene tyrosine-protein kinase Src (Homo sapiens) (UniProt P12931). As to the kind of experiment: Inhibition of recombinant human full length His-tagged SRC expressed in Baculovirus at 1 uM relative to control.
Chain of Proto-oncogene tyrosine-protein kinase Src (Homo sapiens) (P12931 2-536 limits assumed): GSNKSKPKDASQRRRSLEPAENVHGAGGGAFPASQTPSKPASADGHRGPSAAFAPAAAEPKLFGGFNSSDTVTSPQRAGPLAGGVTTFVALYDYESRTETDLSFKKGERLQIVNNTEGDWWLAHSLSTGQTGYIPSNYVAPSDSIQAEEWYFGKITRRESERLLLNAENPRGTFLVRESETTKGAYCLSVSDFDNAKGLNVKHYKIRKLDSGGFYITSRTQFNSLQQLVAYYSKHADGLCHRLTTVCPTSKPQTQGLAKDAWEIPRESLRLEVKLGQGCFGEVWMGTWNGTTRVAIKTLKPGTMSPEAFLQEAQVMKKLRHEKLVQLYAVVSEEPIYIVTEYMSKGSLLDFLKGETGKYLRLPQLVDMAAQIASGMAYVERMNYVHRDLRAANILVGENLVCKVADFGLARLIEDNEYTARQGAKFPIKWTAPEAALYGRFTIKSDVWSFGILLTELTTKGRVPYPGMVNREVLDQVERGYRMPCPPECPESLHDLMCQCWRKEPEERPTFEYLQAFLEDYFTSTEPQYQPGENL
The target of data set [23] is Serine/threonine-protein kinase 25 (Homo sapiens) (UniProt O00506). As to the kind of experiment: Inhibition of recombinant human full length GST-tagged YSK1 expressed in Baculovirus at 1 uM relative to control.
Data set [24] deals with Sodium-dependent serotonin transporter (Homo sapiens) (UniProt P31645). The data set is described as follows: Inhibition of recombinant human 5HT transporter expressed in CHO cells at 10 uM relative to control. The class given is cell-based.
Chain of Sodium-dependent serotonin transporter (Homo sapiens) (P31645 whole entry, looked up): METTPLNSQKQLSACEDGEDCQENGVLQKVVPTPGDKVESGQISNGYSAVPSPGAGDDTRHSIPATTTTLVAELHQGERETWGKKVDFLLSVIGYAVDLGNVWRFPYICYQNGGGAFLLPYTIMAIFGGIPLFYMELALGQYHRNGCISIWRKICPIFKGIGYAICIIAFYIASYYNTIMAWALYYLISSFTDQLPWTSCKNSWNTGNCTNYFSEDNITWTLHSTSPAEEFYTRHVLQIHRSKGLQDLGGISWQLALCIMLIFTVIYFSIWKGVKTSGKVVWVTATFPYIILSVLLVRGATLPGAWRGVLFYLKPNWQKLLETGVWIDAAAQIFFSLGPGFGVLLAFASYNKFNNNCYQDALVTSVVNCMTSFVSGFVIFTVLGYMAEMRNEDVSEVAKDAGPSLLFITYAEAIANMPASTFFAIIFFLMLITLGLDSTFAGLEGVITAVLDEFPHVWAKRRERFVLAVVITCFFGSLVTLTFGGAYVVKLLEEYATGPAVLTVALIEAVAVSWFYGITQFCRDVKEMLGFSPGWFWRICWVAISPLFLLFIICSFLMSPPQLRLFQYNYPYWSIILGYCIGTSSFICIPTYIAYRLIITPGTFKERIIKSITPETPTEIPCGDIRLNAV
In data set [25] the target is Proto-oncogene tyrosine-protein kinase receptor Ret (Homo sapiens) (UniProt P07949). The data set is described as follows: Inhibition of recombinant human full length GST-tagged RET expressed in Baculovirus at 1 uM relative to control.
The target of data set [26] is Serine/threonine-protein kinase PAK 4 (Homo sapiens) (UniProt O96013). To be noted: 1 uM.
In data set [27] the target is High affinity nerve growth factor receptor (Homo sapiens) (UniProt P04629). The data set is described as follows: Inhibition of recombinant human His-tagged TRKA (441 to 796 residues) expressed in Baculovirus at 1 uM relative to control.
Chain of High affinity nerve growth factor receptor (Homo sapiens) (P04629 33-796 limits assumed): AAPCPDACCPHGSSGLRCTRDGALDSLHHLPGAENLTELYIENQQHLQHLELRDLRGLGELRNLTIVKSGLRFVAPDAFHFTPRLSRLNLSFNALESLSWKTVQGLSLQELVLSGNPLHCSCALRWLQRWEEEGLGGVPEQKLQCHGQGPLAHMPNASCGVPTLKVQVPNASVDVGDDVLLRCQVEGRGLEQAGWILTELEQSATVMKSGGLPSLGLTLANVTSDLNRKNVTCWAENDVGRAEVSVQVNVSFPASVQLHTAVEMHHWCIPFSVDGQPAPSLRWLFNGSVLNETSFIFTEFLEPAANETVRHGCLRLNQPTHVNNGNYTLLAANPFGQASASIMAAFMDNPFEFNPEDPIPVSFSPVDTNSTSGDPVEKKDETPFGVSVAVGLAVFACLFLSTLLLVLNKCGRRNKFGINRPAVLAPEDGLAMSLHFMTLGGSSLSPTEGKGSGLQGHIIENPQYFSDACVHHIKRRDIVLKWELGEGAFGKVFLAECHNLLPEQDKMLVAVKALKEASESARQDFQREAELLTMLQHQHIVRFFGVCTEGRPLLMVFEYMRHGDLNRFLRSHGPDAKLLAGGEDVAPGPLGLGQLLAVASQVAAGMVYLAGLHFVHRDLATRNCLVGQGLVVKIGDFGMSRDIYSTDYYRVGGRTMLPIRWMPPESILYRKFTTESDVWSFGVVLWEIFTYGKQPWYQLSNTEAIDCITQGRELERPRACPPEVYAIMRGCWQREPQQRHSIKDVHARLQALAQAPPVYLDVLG
The target in data set [28] is cAMP-dependent protein kinase catalytic subunit alpha (Homo sapiens) (UniProt P17612). The data set is described as follows: Inhibition of recombinant human full length His-tagged PRKACA expressed in Escherichia coli at 1 uM relative to control.
The nature of data set [29]: Ratio of fCmax associated with acute adverse effect in mouse at 50 mg/kg, ip to IC50 for PAK1/2-mediated phosphorylation of MEK1 at serine 298 in human EBC1 cells. In a few lines:
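Mouse tolerability study run at multiple doses, here by i.p. injection. Plasma drug levels were measured, and total concentration was converted to unbound. The minimum unbound Cmax associated with adverse effects (C_max,adverse,u) was divided by the cellular IC50 for inhibition of PAK1/2-mediated MEK1 S298 phosphorylation.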

In data set [30] the target is Serine/threonine-protein kinase Chk2 (Homo sapiens) (UniProt O96017). As to the kind of experiment: Inhibition of recombinant human full length His-tagged CHK2 expressed in Baculovirus at 1 uM relative to control.
Data set [31] addresses Glycogen synthase kinase-3 beta (Homo sapiens) (UniProt P49841). The data set is described as follows: Inhibition of recombinant human full length His-tagged GSK3beta expressed in Baculovirus at 1 uM relative to control.
Data set [32] has as its target Serine/threonine-protein kinase Chk1 (Homo sapiens) (UniProt O14757). The data set is described as follows: Inhibition of recombinant human full length His-tagged CHK1 expressed in Baculovirus at 1 uM relative to control.
Data set [33] addresses Ribosomal protein S6 kinase alpha-2 (Homo sapiens) (UniProt Q15349). The data set is described as follows: Inhibition of recombinant human full length His-tagged RSK2 expressed in Baculovirus at 1 uM relative to control.
Data set [34] addresses Serine/threonine-protein kinase MARK1 (Homo sapiens) (UniProt Q9P0L2). As to the kind of experiment: Inhibition of recombinant human full length GST-tagged MARK1 expressed in Baculovirus at 1 uM relative to control.
The target in data set [35] is Tyrosine-protein kinase Lyn (Homo sapiens) (UniProt P07948). The data set is described as follows: Inhibition of recombinant human full length His-tagged LynB expressed in Baculovirus at 1 uM relative to control.
In data set [36] the target is Testis-specific serine/threonine-protein kinase 1 (Homo sapiens) (UniProt Q9BXA7). The data set is described as follows: Inhibition of recombinant human full length His-tagged TSSK1 expressed in Baculovirus at 1 uM relative to control.
Chain of Testis-specific serine/threonine-protein kinase 1 (Homo sapiens) (Q9BXA7 whole entry): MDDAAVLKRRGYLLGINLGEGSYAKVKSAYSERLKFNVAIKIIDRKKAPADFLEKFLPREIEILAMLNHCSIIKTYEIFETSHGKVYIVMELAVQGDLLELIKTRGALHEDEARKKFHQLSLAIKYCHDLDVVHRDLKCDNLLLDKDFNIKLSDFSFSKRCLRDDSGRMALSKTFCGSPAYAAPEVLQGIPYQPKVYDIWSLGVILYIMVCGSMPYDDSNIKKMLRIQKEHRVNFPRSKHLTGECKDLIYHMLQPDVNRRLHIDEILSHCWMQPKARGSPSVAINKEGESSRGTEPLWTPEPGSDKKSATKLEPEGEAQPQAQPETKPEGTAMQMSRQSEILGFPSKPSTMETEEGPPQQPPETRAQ
Data set [37] addresses Adenosine receptor A1 (Homo sapiens) (UniProt P30542). As to the kind of experiment: Inhibition of recombinant human adenosine A1 receptor expressed in CHO cells at 10 uM relative to control. It counts as cell-based.
Data set [38] in a line: Cmax associated with acute adverse effect in mouse at 50 mg/kg, ip. To be noted: in vivo. The arrangement: dose 50 mg/kg, route intraperitoneal. It counts as ADME, organism-based. In a few lines:
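Mouse tolerability studies tested multiple doses, given orally or intraperitoneally. Plasma drug concentrations were measured, including at a 15 min time point. The minimum concentration associated with adverse clinical signs or death was taken as the adverse Cmax and was converted to an unbound value.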

The target in data set [39] is MAP/microtubule affinity-regulating kinase 3 (Homo sapiens) (UniProt P27448). As to the kind of experiment: Inhibition of recombinant human full length GST-tagged MARK3 expressed in Baculovirus at 1 uM relative to control.
Chain of MAP/microtubule affinity-regulating kinase 3 (Homo sapiens) (P27448 whole entry, looked up): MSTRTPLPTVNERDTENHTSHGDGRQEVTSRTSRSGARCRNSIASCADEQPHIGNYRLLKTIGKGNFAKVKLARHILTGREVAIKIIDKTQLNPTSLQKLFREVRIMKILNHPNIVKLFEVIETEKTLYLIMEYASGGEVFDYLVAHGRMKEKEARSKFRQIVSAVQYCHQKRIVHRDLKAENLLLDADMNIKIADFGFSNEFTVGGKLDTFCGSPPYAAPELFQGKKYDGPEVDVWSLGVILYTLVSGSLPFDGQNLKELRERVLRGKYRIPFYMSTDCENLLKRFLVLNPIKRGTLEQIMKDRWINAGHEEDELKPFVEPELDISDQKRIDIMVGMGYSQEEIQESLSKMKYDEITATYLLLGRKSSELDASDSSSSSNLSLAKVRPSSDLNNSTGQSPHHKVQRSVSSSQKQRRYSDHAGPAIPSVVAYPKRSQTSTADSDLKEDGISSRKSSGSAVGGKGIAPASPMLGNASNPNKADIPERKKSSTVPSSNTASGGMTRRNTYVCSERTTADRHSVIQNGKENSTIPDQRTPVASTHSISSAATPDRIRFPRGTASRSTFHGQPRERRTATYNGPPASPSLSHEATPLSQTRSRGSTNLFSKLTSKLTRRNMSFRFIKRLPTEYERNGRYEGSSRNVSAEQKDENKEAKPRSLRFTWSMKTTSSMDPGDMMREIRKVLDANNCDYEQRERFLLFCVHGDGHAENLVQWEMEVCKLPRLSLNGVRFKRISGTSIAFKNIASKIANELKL
Data set [40] has as its system Mus musculus. As to the kind of experiment: fCmax associated with acute adverse effect in mouse at 25 mg/kg, ip. Conditions: in vivo. The class given is ADME, organism-based. The method in brief: as §1
Data set [41] in a line: Ratio of fCmax associated with acute adverse effect in mouse at 25 mg/kg, ip to IC50 for PAK1/2-mediated phosphorylation of MEK1 at serine 298 in human EBC1 cells.
Data set [42] in a line: Fraction unbound in mouse plasma at 25 mg/kg, ip. The class given is ADME, organism-based.

Chain of 5'-AMP-activated protein kinase catalytic subunit alpha-1 (Homo sapiens) (Q13131 whole entry, looked up): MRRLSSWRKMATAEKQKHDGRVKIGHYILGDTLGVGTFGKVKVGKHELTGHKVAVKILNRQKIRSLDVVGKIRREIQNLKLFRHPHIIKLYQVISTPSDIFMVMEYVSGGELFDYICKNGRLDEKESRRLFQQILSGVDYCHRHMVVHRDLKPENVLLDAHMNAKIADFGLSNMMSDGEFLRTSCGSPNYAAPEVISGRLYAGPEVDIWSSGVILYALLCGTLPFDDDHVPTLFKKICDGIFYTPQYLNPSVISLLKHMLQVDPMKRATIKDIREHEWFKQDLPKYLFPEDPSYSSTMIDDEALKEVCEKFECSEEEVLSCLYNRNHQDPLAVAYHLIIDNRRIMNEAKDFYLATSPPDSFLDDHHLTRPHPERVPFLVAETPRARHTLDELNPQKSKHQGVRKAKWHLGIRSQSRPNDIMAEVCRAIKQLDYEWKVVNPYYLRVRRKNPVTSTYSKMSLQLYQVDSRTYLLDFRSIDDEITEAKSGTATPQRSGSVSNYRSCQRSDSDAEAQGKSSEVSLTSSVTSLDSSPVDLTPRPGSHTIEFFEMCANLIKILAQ
Chain of Serine/threonine-protein kinase 24 (Homo sapiens) (Q9Y6E0 whole entry, looked up): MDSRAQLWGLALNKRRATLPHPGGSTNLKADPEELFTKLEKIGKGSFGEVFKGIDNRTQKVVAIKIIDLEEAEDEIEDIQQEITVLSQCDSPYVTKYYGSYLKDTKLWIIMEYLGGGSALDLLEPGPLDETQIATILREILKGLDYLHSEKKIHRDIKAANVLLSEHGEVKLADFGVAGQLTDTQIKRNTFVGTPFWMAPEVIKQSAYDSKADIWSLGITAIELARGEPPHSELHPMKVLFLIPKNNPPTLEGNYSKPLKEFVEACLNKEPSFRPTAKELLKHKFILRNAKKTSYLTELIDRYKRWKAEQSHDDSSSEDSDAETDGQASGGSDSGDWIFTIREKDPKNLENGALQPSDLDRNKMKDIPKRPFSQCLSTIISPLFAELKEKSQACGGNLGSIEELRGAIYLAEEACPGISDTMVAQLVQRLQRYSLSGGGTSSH

The term inhibition denotes the share of the control response that was lost under treatment. By fraction unbound is commonly meant the share of the substance not bound to proteins or other matrix. In data set [1], `Cc1nc(Nc2n[nH]c3c2CN(C(=O)N[C@H](CN(C)C)c2ccccc2)C3(C)C)c2sccc2n1` [PF-03758309] came in with a fCmax of 1.6 µM. In addition, the inhibition in [2], in data set [3], in data set [5], in [6], in [7] and in [8] was over 75% throughout. In addition, the inhibition in data set [9], in data set [10], in [11], in data set [12], in data set [13] and in [14] was over 75% each time. For the same compound, the inhibition in data set [15], in data set [16], in [17], in data set [18], in [19] and in data set [20] was over 75% throughout. Besides, the inhibition in data set [22], in data set [23], in [24], in [25], in data set [26] and in [27] was over 75% throughout. Moreover, the inhibition in data set [28], in data set [30], in [31], in [32], in data set [33] and in [34] was over 75% each time. Further, the inhibition in [35], in data set [36], in data set [37] and in data set [39] was over 75% each time. The Cmax in data set [4] and in [38] was 10 µM each time. In data set [21], this compound returned a fraction unbound of 0.163. In addition, the Ratio in [29] is given as 1.
In data set [40], `N[C@H]1CC[C@H](CNc2nccc(Nc3cc(C(F)(F)F)ccn3)n2)CC1` came in with a fCmax of 1.6 µM. In data set [41], the Ratio came to 1. Moreover, the Cmax in data set [38] was 26 µM. The fraction unbound in data set [42] is 0.063.
